Measured values published in ChEMBL document CHEMBL2375288, “Synthesis and pharmacokinetic profile of highly deuterated brecanavir analogs” (Eur J Med Chem, 2013).

Key:
[1] = system: Hepatocyte; assay: Drug metabolism in human hepatocytes assessed as formation of -[2H]-(3R,3aS,6aR)-hexahydrofuro[2,3-b]furan-3-yl (2S,3R)-4-(1-(3,4-dihydroxyphenyl)-N-isobutylmethylsulfonamido)-3-hydroxy-1-(4-((2-methylthiazol-4-yl)methoxy)phenyl)butan-2-ylcarbamate at 10 uM after 4 hrs by LC/MS/MS analysis; format: ADME, cell-based
[2] = system: Hepatocyte; assay: Drug metabolism in rat hepatocytes assessed as formation of -[2H]-6-(5-((N-((2R,3S)-3-(((3R,3aS,6aR)-hexahydrofuro[2,3-b]furan-3-yloxy)carbonylamino)-2-hydroxy-4-(4-((2-methylthiazol-4-yl)methoxy)phenyl)butyl)-N-isobutylsulfamoyl)methyl)-2-methoxyphenoxy)-3,4,5-trihydroxytetrahydro-2H-pyran-2-carboxylic acid at 10 uM after 4 hrs by LC/MS/MS analysis; format: ADME, cell-based
[3] = system: Rattus norvegicus; assay: Dose-normalized AUC in rat at 0.25 mg/kg, iv; format: ADME, organism-based; set-up: dose 0.25 mg/kg, route intravenous; conditions: in vivo
Outline: (§1)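 Intravenous dosing at 0.25 mg/kg in fed rats, given as a solution in DMSO/solutol/mannitol (2.5/10/87.5).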

[4] = Half life in rat at 0.25 mg/kg, iv; format: ADME, organism-based; set-up: dose 0.25 mg/kg, route intravenous; conditions: in vivo; outline: as §1
[5] = Plasma clearance in rat at 0.25 mg/kg, iv; format: ADME, organism-based; set-up: dose 0.25 mg/kg, route intravenous; outline: as §1
[6] = system: Rattus norvegicus; assay: Dose-normalized AUC in rat at 0.25 mg/kg, iv co-administered with 4 mg/kg of ritonavir; format: ADME, organism-based; conditions: in vivo
Outline: (§2)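 Fed rats received 0.25 mg/kg intravenously as a DMSO/solutol/mannitol (2.5/10/87.5) solution, with ritonavir co-administered at 4 mg/kg.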

[7] = Half life in rat at 0.25 mg/kg, iv co-administered with 4 mg/kg of ritonavir; format: ADME, organism-based; conditions: in vivo; outline: as §2
[8] = Plasma clearance in rat at 0.25 mg/kg, iv co-administered with 4 mg/kg of ritonavir; format: ADME, organism-based; outline: as §2

Stability [1]	Stability [2]	AUC/dose [3]	half-life [4]	clearance [5]	AUC/dose [6]	half-life [7]	clearance [8]	SMILES
Unstable	Unstable	64 ng·h/mL/mg	12 min	64 mL/min/kg	–	–	–	[2H]C1([2H])Oc2ccc(S(=O)(=O)N(C[C@@]([2H])(O)[C@H](Cc3ccc(OC([2H])([2H])c4csc(C)n4)cc3)NC(=O)O[C@@]3([2H])CO[C@@]4([2H])OCC[C@H]43)C([2H])([2H])C([2H])(C([2H])([2H])[2H])C([2H])([2H])[2H])cc2O1
–	–	59 ng·h/mL/mg	12 min	59 mL/min/kg	–	–	–	[2H]C1([2H])C[C@@H]2[C@H](O1)OC([2H])([2H])[C@]2([2H])OC(=O)N[C@@H](Cc1ccc(OC([2H])([2H])c2csc(C)n2)cc1)[C@]([2H])(O)CN(C([2H])([2H])C([2H])(C([2H])([2H])[2H])C([2H])([2H])[2H])S(=O)(=O)c1ccc2c(c1)OC([2H])([2H])O2
–	–	66 ng·h/mL/mg	12 min	65 mL/min/kg	774 ng·h/mL/mg	132 min	5.4 mL/min/kg	Cc1nc(COc2ccc(C[C@H](NC(=O)O[C@H]3CO[C@H]4OCC[C@H]43)[C@H](O)CN(CC(C)C)S(=O)(=O)c3ccc4c(c3)OCO4)cc2)cs1 [BRECANAVIR]
